Screening results as filed in PubChem BioAssay.
HSF1 inh: HSF1 inhibitors in luciferase reporter cells, primary screen, cell-based, NIH3T3, luminescence; activity change, negative = inhibition, % at 7.5 µM (by protocol); 0.77% of 300,000 active; NIH3T3-HGL HSE-luciferase, MG132-induced, luminescence 8 h; hits give low values; AID 2098, 2009;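 active = more than half of replicate wells show activity change below -50%, luminescence cut by over half; inconclusive = some wells, but at most half, below -50%; inactive = no replicate well below -50%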;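 also: luciferase reports HSF-1 transcriptional activity via heat shock element; 0% = median of DMSO wells and -100% = zero luminescence signal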
HSF1 activator: HSF-1 activators, primary screen, NIH3T3-HGL cells, MG132 stress, luminescence, single point | NIH3T3-HGL HSF-1 luciferase reporter, 8 h; 100% = twice DMSO control signal | activation, % at 9 µM | 1.7% of 300,000 active;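 active = mean replicate activation of at least 50% with a set share of replicates each reaching 50%; inconclusive = only one of those two conditions met; inactive = mean below 50% and too few replicates reaching it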;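 also: 0% = median of the neutral control wells and 100% = twice that signal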
Hsp70 act: Hsp70 transcriptional activators, primary screen, cell-based, HeLa, Hsp70 promoter luciferase, luminescence, 10 µM; HeLa Hsp70 promoter luciferase reporter; scaled: vehicle 0, proteasome-inhibitor control 100%; activation, % at 10 µM; 0.04% of 200,000 active;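 active = activation above the mean across all tested compounds plus 3 SD, cutoff set per campaign, cut at about 5.5% in these data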;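 also: 100% = MG132 at 30 µM as the positive control and 0% = DMSO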
Lmaj promast: Leishmania major promastigote growth inhibition, primary screen; Leishmania major promastigotes, resazurin fluorescence viability; AID 1063, 2008; inhibition, % at 10 µM; 9% of 200,000 active; in the data active = inhibition above about 50%;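 also: promastigotes grown with compound for 44 hours at 28 °C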
T cruzi inh: inhibitors of intracellular T. cruzi growth, primary screen, luminescence, NIH3T3 host cells; 1.4% of 300,000 active; inhibition, % (test concentration not listed); T. cruzi beta-gal in NIH3T3, 90 h;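 active = mean inhibition across valid replicates above about 55%, limit read from the data; inconclusive = mean below that limit but half or more replicates reach it; inactive = mean below it, under half of replicates reach it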;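 also: signal also drops with host cell toxicity which is not excluded here; 0% = plate median of DMSO wells and 100% = zero luminescence signal; higher percent means less beta-gal luminescence so fewer parasites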
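assay system = mouse NIH/3T3 fibroblasts infected with β-gal-expressing T. cruzi Tulahuen C4 | input = 5,000 NIH/3T3 host cells per well | buffer or medium = DMEM plus 2% FBS | timing = 3 h host attachment, then at least 90 h co-culture | measured by = GalScreen luminescence, 60 min | evaluation = luminescence reflecting intracellular parasite burden, expressed as percent inhibition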
Numbers without * were called inactive; ? = inconclusive; . = no result given. The entries come from a sample that favours hits as a whole.

SMILES	HSF1 inh	HSF1 activator	Hsp70 act	Lmaj promast	T cruzi inh
COc1ccc(CCN2C(=O)CC(N3CCN(S(=O)(=O)c4ccccc4)CC3)C2=O)cc1 (centres undefined)	-27.3	-38.4	0.3	63.4*	-0.2
N#Cc1ccccc1NC(=O)C(=O)NCCCN1CCCC1=O	-2.3	-8.3	.	.	-14.3
Cc1ccccc1-n1c(C)cc(/C=N/NC(=O)c2ccncc2)c1C	-6.1	-2.2	-0.1	3.6	1.7
Cc1ccc(Nc2cc(C(=O)NCCCN3CCOCC3)c3ccccc3n2)cc1C	2.7	5.3	.	.	9.6
COc1ccc(C2C(C#N)=C(N)Nc3nc4ccccc4n32)cc1 (centres undefined)	30.8	52.8*	-0.4	64.7*	1.6
COc1ccc(C2=NN(C(=O)CN3CCCCC3)C(c3ccc(C)cc3)C2)cc1 (centres undefined)	2.9	14.8	-0.3	73.0*	32.1
O=C1/C(=C/c2cccs2)CCC/C1=C\c1cccs1	39.1	41.4	.	.	9.2
Cc1ccc(O)c(C(=O)CC(=O)c2ccccc2Cl)c1	10.0	18.8	0.0	95.5*	12.4
Clc1ccc(OCCn2c(-c3ccco3)nc3ccccc32)cc1	79.5	136.9*	0.2	21.0	-27.8
CN(C(=O)/C=C/c1ccc([N+](=O)[O-])s1)c1ccccc1	14.7	22.8	-0.1	97.8*	53.8
C=C(C)c1cccc(C(C)(C)NC(=O)Nc2cc(C)ccc2OC)c1	-0.1	-4.5	-0.1	51.7*	15.8
O=C(CSc1ccccc1)Nc1nnc(COc2ccc(Cl)cc2)s1	-1.6	-1.0	-0.4	-9.0	1.8
COc1ccc(C(=O)/C=C/c2ccccc2)c(O)c1	18.2	33.3	-0.1	75.0*	-16.8
Cc1ccc2cc(C(c3nnnn3CC3CCCO3)N3CCc4ccccc4C3)c(=O)[nH]c2c1 (centres undefined)	1.4	1.5	0.3	93.1*	-13.0
COc1cccc(CC2(CO)CCCN(Cc3ccc(C)s3)C2)c1 (centres undefined)	-1.2	-13.7	-0.1	66.7*	57.9*
Cc1ccc(N2C(=O)C3C4CC(=O)C(c5ccccc54)C3C2=O)cc1C (centres undefined)	-2.3	-6.6	-0.3	-3.2	-5.5
N#CCCn1nc(-c2ccccc2)cc1Nc1ccccc1NC(=O)C(F)(F)F	5.0	3.4	-0.1	14.2	-0.6
O=[N+]([O-])c1cc2c(cc1Br)CCN2	3.3	1.8	-0.2	-1.4	2.0
O=c1[nH]c(Nc2ccccc2Cl)cc2ccccc12	31.4	61.2*	.	.	-1.2
CN1CCN(CC(=O)n2c3c(c4ccccc42)CCCC3)CC1	-63.9*	-71.8	0.0	75.3*	22.4
C/C(=N\NC(=O)c1ccc(-c2ccccc2)cc1)c1ccco1	-5.3	-7.1	.	.	-5.2
CCN1CCN(CC(O)COc2cccc(OC)c2)CC1 (centres undefined)	-4.6	-1.5	-0.3	1.6	1.5
Cc1c(C(=O)Nc2ccccc2)sc2ncn(CC(=O)N3CCCCC3)c(=O)c12	-4.4	-7.2	.	.	0.2
COc1ccc(NC(=O)CCOc2ccc(C)cc2)c(OC)c1	-1.0	-9.5	.	.	7.3
COc1ccc(OC)c(NC(=O)CSc2nnc(CNC(=O)c3cccs3)o2)c1	-0.3	-2.6	.	.	26.8
SMILES	HSF1 inh	HSF1 activator	Hsp70 act	Lmaj promast	T cruzi inh
CCOC(=O)c1ccc(N=Cc2c(O)c3ccccc3oc2=O)cc1	-17.5	-14.8	.	.	-4.7
COCCC(=O)N1CCCC(CCC(=O)NCc2ccc(F)c(F)c2)C1 (centres undefined)	2.1	9.4	-0.1	-8.6	4.6
CSCCC(NC(=O)c1cccc(C)c1)C(=O)OCC(=O)Nc1c(C)nn(-c2ccccc2)c1C (centres undefined)	6.5	6.7	.	.	-1.4
CCN1CCN(c2ccc(NC(=O)CCc3c(C)nc4c(-c5ccc(F)cc5)c(C)nn4c3C)cc2)CC1	-4.2	1.6	-0.1	99.4*	64.3*
COCCNC(=O)c1onc(CCl)c1C(=O)OC	-2.9	-7.9	-0.1	92.2*	3.0
COc1cc(C(=O)O)cc(NC(=O)c2cccs2)c1OC	-0.3	12.0	-0.4	25.9	2.7
C/C(=N\Nc1ccc(F)cc1)c1ccc(N2CCOCC2)c(F)c1	5.3	-6.3	.	.	-5.1
COc1ccc(/C=C2\SC(=O)N(CCNC(=O)Cn3cnnn3)C2=O)cc1	20.9	39.4	0.7	55.8*	-1.4
COc1cccc(N2CCN(Cc3nnnn3C3CCCCC3)CC2)c1	-60.3*	-67.5	-0.1	-6.5	4.7
CCN(CC(=O)Nc1cccc(OC)c1)CC(=O)Nc1ccc(Br)c(C)c1	26.1	55.0*	.	.	31.8
O=C(c1cccc(OC2CCN(C3CCCC3)CC2)c1)N1CCCCCCC1	1.9	-9.3	-0.1	88.9*	19.6
CCOC(=O)n1c(=O)n(Cc2ccc(Cl)c(Cl)c2)c2ccccc21	6.0	22.8	0.0	-2.9	0.9
Cc1ccc(C(=O)Nc2ccc(F)cc2)cc1NC1=NC2CS(=O)(=O)CC2S1 (centres undefined)	-6.2	-3.9	.	.	-8.4
COCCNC(=O)c1onc(CSc2ccccc2)c1C(=O)NCCOC	5.6	3.6	.	.	-1.5
CC1CCCC(C)N1CC(O)COc1ccc(Cl)cc1 (centres undefined)	-18.3	-30.9	-0.2	48.1	6.9
CCN(CCCNC(=O)CN(C)S(=O)(=O)c1cccc2nsnc12)c1cccc(C)c1	6.1	14.0	-0.3	34.0	-5.4
CC(=O)C1CCCN(C(=O)c2ccc3oc(CCc4ccccc4)nc3c2)C1 (centres undefined)	-1.1	-11.8	.	.	-2.5
COc1cc(CN2CCCCC2C(=O)Nc2ccc(Oc3ccccc3)nc2)ccc1O (centres undefined)	21.4	39.7	.	.	11.6
COc1cc(NC(=O)C2CCCN2S(=O)(=O)c2ccc3c(c2)CC(C)N3C(C)=O)cc(OC)c1 (centres undefined)	2.5	10.6	.	.	3.9
CC(C)c1ccc(/C=C2\NC(=S)N(Cc3cccnc3)C2=O)cc1	0.6	11.1	-0.2	8.2	9.5
CCn1cc(C(=O)NCc2ccccc2)c(=O)c2cc(F)c(N3CCN(C(=O)c4ccco4)CC3)cc21	-1.1	5.8	-0.6	95.4*	24.1
Cc1cc(-c2sccc2Br)nc(-n2cccc2)n1	33.4	71.6*	0.3	-3.4	-1.3
CC(C)(C)NCCOCCOc1ccc(Cl)cc1C(C)(C)C	-13.0	12.7	-0.1	91.0*	36.3
COc1ccc([N+](=O)[O-])cc1COc1cc(C)cc2oc(=O)cc(-c3ccccc3)c12	9.2	26.2	0.2	98.7*	33.2
COP(=O)(OC)c1nc(-c2cccc3ccccc23)oc1NCCc1ccccc1	4.6	9.9	-0.2	71.2*	26.9
COC(=O)c1ccccc1SC(CC(=O)c1ccccc1)c1ccc(F)cc1 (centres undefined)	8.1	7.7	.	.	-12.6
